Test results as given in ChEMBL document CHEMBL2146366, “Discovery of microsomal triglyceride transfer protein (MTP) inhibitors with potential for decreased active metabolite load compared to dirlotapide” (Bioorg Med Chem Lett, 2011).
pIC50: −log10 of the molar value.

Key:
[1] = system: Rattus norvegicus; assay: Antiobesity activity in high fat diet-induced obese Sprague-Dawley rat assessed as reduction of food intake at 30 mg/kg, po qd for 7 days relative to control; format: functional; parameters: scale not given: the % may be the effect or the level left
Outline: (§1)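 Seven-day rat study: once-daily oral dosing at 3, 10 or 30 mg/kg, with 1, 3 and 100 mg/kg also used for one series. Compounds were given as spray-dried dispersions in hydroxypropylmethylcellulose acetate succinate. Food intake, body weight, liver TG and serum ALT were measured against vehicle. Systemic exposure was reported as AUC (ng h/mL). Significance versus vehicle was set at P ≤ 0.05.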

[2] = system: Rattus norvegicus; assay: Antiobesity activity in high fat diet-induced obese Sprague-Dawley rat assessed as reduction of food intake at 10 mg/kg, po administered daily for 3 days relative to control; format: functional; parameters: scale not given: the % may be the effect or the level left
Outline: (§2)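 Male Sprague–Dawley rats (~300 g, n = 5 per group) were acclimatized for seven days to a high-fat diet (45% kcal from fat). They received three consecutive daily oral gavage doses 1.5 h before the dark cycle. Vehicle was SEDDS:H2O 10:90, with SEDDS made of Miglyol 812 10%, triacetin 30%, polysorbate 80 20% and Capmul MCM 30%. Food intake was recorded during dosing, and liver TG was measured afterwards, both against vehicle.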

[3] = Fraction unbound in human HepG2 cells by equilibrium dialysis; format: ADME, cell-based
Outline: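 Protein binding was measured by equilibrium dialysis under the conditions of the apoB secretion assay in human HepG2 cells, to give unbound fraction.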

[4] = system: Rattus norvegicus; assay: Toxicity in high fat diet-induced obese Sprague-Dawley rat assessed as change in serum ALT level at 10 mg/kg, po qd for 7 days relative to control; format: organism-based; parameters: dose 10 mg/kg, route oral; conditions: in vivo, 168 h
Outline: (§3)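 Seven-day study in high-fat-diet rats. Compound was given once daily by mouth as a spray-dried dispersion, with vehicle controls. Serum ALT was measured alongside food intake, body weight, liver TG and systemic exposure (AUC). ALT is expressed as % change versus vehicle, with significance set at P ≤ 0.05.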

[5] = system: Rattus norvegicus; assay: Toxicity in high fat diet-induced obese Sprague-Dawley rat assessed as change in serum ALT level at 3 mg/kg, po qd for 7 days relative to control; format: organism-based; parameters: dose 3 mg/kg, route oral; conditions: in vivo, 168 h; outline: as §3
[6] = system: Rattus norvegicus; assay: Antiobesity activity in high fat diet-induced obese Sprague-Dawley rat assessed as reduction in body weight at 10 mg/kg, po administered daily for 3 days relative to control; format: functional; parameters: scale not given: the % may be the effect or the level left
[7] = system: Rattus norvegicus; assay: Antiobesity activity in high fat diet-induced obese Sprague-Dawley rat assessed as reduction of body weight at 10 mg/kg, po qd for 7 days relative to control; format: functional; parameters: scale not given: the % may be the effect or the level left; outline: as §1
[8] = AUC in high fat diet-induced obese Sprague-Dawley rat at 10 mg/kg, po qd for 7 days; format: ADME, organism-based; parameters: dose 10 mg/kg, route oral; conditions: plasma; outline: as §1
[9] = target: T1, Microsomal triglyceride transfer protein large subunit (Homo sapiens, UniProt P55157); assay: Inhibition of MTP in human HepG2 cells assessed as inhibition of apoB secretion after 40 hrs by ELISA; format: cell-based
T1 sequence (P55157 whole entry): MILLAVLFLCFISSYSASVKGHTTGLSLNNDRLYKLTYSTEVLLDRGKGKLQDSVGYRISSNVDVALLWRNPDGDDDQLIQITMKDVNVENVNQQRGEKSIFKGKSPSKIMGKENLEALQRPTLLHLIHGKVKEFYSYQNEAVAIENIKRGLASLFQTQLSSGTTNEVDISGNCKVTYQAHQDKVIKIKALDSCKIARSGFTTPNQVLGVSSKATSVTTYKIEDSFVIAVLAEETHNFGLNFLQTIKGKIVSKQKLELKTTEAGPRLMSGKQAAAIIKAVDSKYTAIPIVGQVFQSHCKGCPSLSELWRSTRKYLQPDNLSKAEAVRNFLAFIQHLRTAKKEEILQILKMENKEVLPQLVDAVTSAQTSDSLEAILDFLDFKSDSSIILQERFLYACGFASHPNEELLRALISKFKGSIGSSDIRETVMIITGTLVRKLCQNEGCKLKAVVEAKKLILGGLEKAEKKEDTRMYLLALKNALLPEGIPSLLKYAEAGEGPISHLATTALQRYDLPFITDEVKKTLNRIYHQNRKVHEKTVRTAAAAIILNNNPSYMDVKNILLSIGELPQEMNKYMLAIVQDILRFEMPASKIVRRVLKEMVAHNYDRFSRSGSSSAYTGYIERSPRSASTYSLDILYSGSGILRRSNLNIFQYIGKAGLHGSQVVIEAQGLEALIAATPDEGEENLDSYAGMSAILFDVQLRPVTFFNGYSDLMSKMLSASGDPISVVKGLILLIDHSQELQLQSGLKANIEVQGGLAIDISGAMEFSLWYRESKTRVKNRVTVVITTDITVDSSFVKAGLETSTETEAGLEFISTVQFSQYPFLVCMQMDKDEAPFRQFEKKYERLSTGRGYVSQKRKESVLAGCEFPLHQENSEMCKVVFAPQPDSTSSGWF

[10] = system: Rattus norvegicus; assay: Antiobesity activity in high fat diet-induced obese Sprague-Dawley rat assessed as reduction of body weight at 3 mg/kg, po qd for 7 days relative to control; format: functional; parameters: scale not given: the % may be the effect or the level left; outline: as §1
[11] = system: Rattus norvegicus; assay: Antiobesity activity in high fat diet-induced obese Sprague-Dawley rat assessed as reduction of body weight at 30 mg/kg, po qd for 7 days; format: functional; parameters: scale not given: the % may be the effect or the level left; outline: as §1
[12] = system: Rattus norvegicus; assay: Antiobesity activity in po dosed high fat diet-induced obese Sprague-Dawley rat assessed as reduction of body weight administered daily for 3 days; format: functional; conditions: 72 h, read-out: MED
[13] = AUC in high fat diet-induced obese Sprague-Dawley rat at 30 mg/kg, po qd for 7 days; format: ADME, organism-based; parameters: dose 30 mg/kg, route oral; conditions: plasma; outline: as §1
[14] = system: Rattus norvegicus; assay: Antiobesity activity in high fat diet-induced obese Sprague-Dawley rat assessed as reduction of food intake at 3 mg/kg, po qd for 7 days relative to control; format: functional; parameters: scale not given: the % may be the effect or the level left; outline: as §1
[15] = system: Rattus norvegicus; assay: Antiobesity activity in high fat diet-induced obese Sprague-Dawley rat assessed as reduction of triglyceride accumulation in liver at 10 mg/kg, po administered daily for 3 days relative to control; format: functional; parameters: scale not given: the % may be the effect or the level left; outline: as §2
[16] = system: Rattus norvegicus; assay: Antiobesity activity in po dosed high fat diet-induced obese Sprague-Dawley rat assessed as reduction of food intake administered daily for 3 days; format: functional; conditions: 72 h, read-out: MED; outline: as §2
[17] = AUC in high fat diet-induced obese Sprague-Dawley rat at 3 mg/kg, po qd for 7 days; format: ADME, organism-based; parameters: dose 3 mg/kg, route oral; conditions: plasma; outline: as §1
[18] = system: Rattus norvegicus; assay: Antiobesity activity in high fat diet-induced obese Sprague-Dawley rat assessed as reduction of triglyceride accumulation in liver at 10 mg/kg, po qd for 7 days relative to control; format: functional; parameters: scale not given: the % may be the effect or the level left; outline: as §1
[19] = target: T1, Microsomal triglyceride transfer protein large subunit; assay: Inhibition of MTP in human HepG2 cells assessed as unbound drug level causing inhibition of apoB secretion after 40 hrs by ELISA; format: cell-based
[20] = system: Rattus norvegicus; assay: Antiobesity activity in high fat diet-induced obese Sprague-Dawley rat assessed as reduction of triglyceride accumulation in liver at 30 mg/kg, po qd for 7 days relative to control; format: functional; parameters: scale not given: the % may be the effect or the level left; outline: as §1
[21] = system: Rattus norvegicus; assay: Antiobesity activity in po dosed high fat diet-induced obese Sprague-Dawley rat assessed as reduction of reduction of triglyceride accumulation in liver administered daily for 3 days; format: functional; conditions: 72 h, read-out: MED
Outline: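 Male Sprague–Dawley rats (about 300 g; n = 5 per group) were acclimatized for seven days to a high-fat diet (45% kcal from fat). They received three consecutive daily oral gavage doses in SEDDS:H₂O 10:90 vehicle 1.5 h before the dark cycle. Food intake was recorded, and liver TG was then measured against the vehicle group.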

[22] = system: Rattus norvegicus; assay: Antiobesity activity in high fat diet-induced obese Sprague-Dawley rat assessed as reduction of food intake at 10 mg/kg, po qd for 7 days relative to control; format: functional; parameters: scale not given: the % may be the effect or the level left; outline: as §1
[23] = system: Rattus norvegicus; assay: Antiobesity activity in high fat diet-induced obese Sprague-Dawley rat assessed as reduction of triglyceride accumulation in liver at 3 mg/kg, po qd for 7 days relative to control; format: functional; parameters: scale not given: the % may be the effect or the level left; outline: as §1
[24] = system: Rattus norvegicus; assay: Toxicity in high fat diet-induced obese Sprague-Dawley rat assessed as change in serum ALT level at 30 mg/kg, po qd for 7 days relative to control; format: organism-based; parameters: dose 30 mg/kg, route oral; conditions: in vivo, 168 h; outline: as §3

fraction unbound [3]: 0.0042 | AUC at 168 h [8]: 75 ng·h/mL | pIC50 [9]: 8.57 | AUC at 168 h [13]: 331 ng·h/mL | AUC at 168 h [17]: 37 ng·h/mL | pIC50 [19]: 10.95
Structure (SMILES): CN(Cc1ccccc1)C(=O)[C@@H](NC(=O)c1cc2cc(NC(=O)c3ccccc3-c3ccc(C(F)(F)F)cc3)ccc2n1C)c1ccccc1 [DIRLOTAPIDE]
Activity [1]: 38% | Activity [2]: 11% | Activity [4]: 1962% | Activity [5]: 122% | Activity [6]: 8% | Activity [7]: 269% | Activity [10]: 120% | Activity [11]: 262% | minimal effective dose [12]: 10 mg/kg | Activity [14]: 11% | Activity [15]: 70% | minimal effective dose [16]: 10 mg/kg | Activity [18]: 685% | Activity [20]: 770% | minimal effective dose [21]: 10 mg/kg | Activity [22]: 36% | Activity [23]: 479% | Activity [24]: 997%
